Laboratory results published in ChEMBL document CHEMBL3286304, “Cytotoxicity and DNA binding property of the dimers of triphenylethylene-coumarin hybrid with one amino side chain” (Bioorg Med Chem Lett, 2014).
Activity calls are given as the source filed them. The calls are words filed in the database; no cut-off is given here.

Legend:
A549 = test: Antiproliferative activity against human A549 cells after 48 hrs by MTT assay; assay type: functional, cell-based; details: A549, 48 h
K562 = test: Antiproliferative activity against human K562 cells after 48 hrs by MTT assay; assay type: functional, cell-based; details: K562, 48 h
MCF7 = test: Antiproliferative activity against human MCF7 cells after 48 hrs by MTT assay; assay type: functional, cell-based; details: MCF7, 48 h
HeLa = test: Antiproliferative activity against human HeLa cells after 48 hrs by MTT assay; assay type: functional, cell-based
Calf thymus DNA [1] = test: Binding affinity to calf thymus DNA at 25 degC at pH 7.4 after 10 mins by UV-vis spectrophotometry; assay type: nucleic-acid assay; details: Bos taurus
Method in brief: (§1)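 Ct-DNA titrated (0–180 µM for some dimers, 0–160 µM for others) into dimer at 5.0 × 10^-5 M in 10 mM phosphate buffer pH 7.4, 50 mM NaCl, 2% DMSO, 25 °C; UV–vis absorption followed at λmax; binding constant K by double inverse method.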

Calf thymus DNA [2] = test: Binding affinity to calf thymus DNA assessed as hypsochromic shift at 50 uM at 25 degC at pH 7.4 after 10 mins by UV-vis spectrophotometry; assay type: nucleic-acid assay; details: Bos taurus; method in brief: as §1
Calf thymus DNA [3] = test: Binding affinity to calf thymus DNA assessed as hyperchromicity at 50 uM at 25 degC at pH 7.4 after 10 mins by UV-vis spectrophotometry; assay type: nucleic-acid assay; details: Bos taurus; method in brief: as §1
Calf thymus DNA [4] = test: Binding affinity to calf thymus DNA assessed as DNA intercalation at 20 uM at pH 7.4 after 10 mins by circular dichroism analysis; assay type: nucleic-acid assay; details: Bos taurus
Method in brief: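 CD spectra of Ct-DNA (5.0 × 10^-5 M) alone and with dimer at 2.0 × 10^-5 M in 10 mM phosphate buffer pH 7.4, 50 mM NaCl, 2% DMSO, 25 °C.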

Calf thymus DNA [5] = test: Binding affinity to calf thymus DNA at 25 degC at pH 7.4 after 10 mins by Stern-Volmer plot analysis; assay type: nucleic-acid assay; details: Bos taurus
Method in brief: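 Dimer (5.0 × 10^-5 M) titrated with Ct-DNA 0–180 µM in 10 mM phosphate pH 7.4, 50 mM NaCl, 2% DMSO, 25 °C; fluorescence emission near 465 nm, excitation 330–345 nm by compound, slits 5.0 nm; F/F0 versus DNA concentration, Stern–Volmer fitting gives binding constant.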

Calf thymus DNA [6] = test: Binding affinity to calf thymus DNA assessed as change in melting temperature at 5 uM after 10 mins by thermal denaturation assay; assay type: nucleic-acid assay; details: Bos taurus
Method in brief: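 Melting curves of Ct-DNA (5.0 × 10^-5 M) with or without dimer at 5.0 × 10^-6 M in 1 mM phosphate buffer pH 7.4, 5 mM NaCl, 2% DMSO; heated over roughly 55–85 °C; ΔTm taken relative to DNA alone.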

[7] = Cytotoxicity against mouse skull osteoblasts at 100 uM after 48 hrs by MTT assay; assay type: cell-based; details: osteoblast
[8] = Cytotoxicity against mouse skull osteoblasts at 10 uM after 48 hrs by MTT assay; assay type: cell-based; details: osteoblast
[9] = Cytotoxicity against mouse skull osteoblasts at 1 uM after 48 hrs by MTT assay; assay type: cell-based; details: osteoblast
[10] = Cytotoxicity against mouse skull osteoblasts at 20 uM after 48 hrs by MTT assay; assay type: cell-based; details: osteoblast
[11] = Cytotoxicity against mouse skull osteoblasts at 40 uM after 48 hrs by MTT assay; assay type: cell-based; details: osteoblast

Row | SMILES | IC50 (A549) [µM] | IC50 (K562) [µM] | IC50 (MCF7) [µM] | IC50 (HeLa) [µM] | Kb (Calf thymus DNA [1]) | Activity (Calf thymus DNA [2]) [nm] | Activity (Calf thymus DNA [3]) [%] | Activity (Calf thymus DNA [4]) | Kb (Calf thymus DNA [5]) | ΔTm (Calf thymus DNA [6]) [°C] | Activity [7] [%] | Activity [8] [%] | Activity [9] [%] | Activity [10] [%] | Activity [11] [%]
1 | Nc1ccc(-c2c(-c3ccc(OCCN4CCCC4)cc3)c3ccccc3oc2=O)cc1 | > 50 | > 50 | 45.7 | > 50 |  |  |  |  |  |  |  |  |  |  | 
2 | O=C(Nc1ccc(-c2c(-c3ccc(OCCN4CCCC4)cc3)c3ccccc3oc2=O)cc1)c1cccc(C(=O)Nc2ccc(-c3c(-c4ccc(OCCN5CCCC5)cc4)c4ccccc4oc3=O)cc2)c1 | 15.2 | 15.2 | 29.5 | 31 |  |  |  |  |  |  |  |  |  |  | 
3 | O=C(CCCCCCCCC(=O)Nc1ccc(-c2c(-c3ccc(OCCN4CCCCC4)cc3)c3ccccc3oc2=O)cc1)Nc1ccc(-c2c(-c3ccc(OCCN4CCCCC4)cc3)c3ccccc3oc2=O)cc1 | > 50 | > 50 | > 50 | > 50 | 5.3 ×10⁴ /M | 1.5 | 35 | Active | 2.1 ×10⁴ /M | 2.5 |  |  |  |  | 
4 | O=C(CC(=O)Nc1ccc(-c2c(-c3ccc(OCCN4CCCC4)cc3)c3ccccc3oc2=O)cc1)Nc1ccc(-c2c(-c3ccc(OCCN4CCCC4)cc3)c3ccccc3oc2=O)cc1 | 7.73 | 3.23 | 3.52 | 6.49 |  |  |  |  |  |  | 27.4 | -1.3 | -10.4 | 0.8 | 14.5
5 | Nc1ccc(-c2c(-c3ccc(OCCN4CCCCC4)cc3)c3ccccc3oc2=O)cc1 | > 50 | > 50 | 43.8 | > 50 |  |  |  |  |  |  |  |  |  |  | 
6 | O=C(CCCCC(=O)Nc1ccc(-c2c(-c3ccc(OCCN4CCCCC4)cc3)c3ccccc3oc2=O)cc1)Nc1ccc(-c2c(-c3ccc(OCCN4CCCCC4)cc3)c3ccccc3oc2=O)cc1 | 27 | 23.8 | 35.4 | 34.4 | 1.5 ×10⁵ /M | 1.5 | 40 | Active | 3.8 ×10⁵ /M | 5.1 |  |  |  |  | 
7 | O=C(Nc1ccc(-c2c(-c3ccc(OCCN4CCCCC4)cc3)c3ccccc3oc2=O)cc1)c1cccc(C(=O)Nc2ccc(-c3c(-c4ccc(OCCN5CCCCC5)cc4)c4ccccc4oc3=O)cc2)c1 | > 50 | > 50 | > 50 | > 50 | 4.8 ×10⁴ /M | 0.5 | 32 | Active | 1.3 ×10⁴ /M | 2 |  |  |  |  | 
8 | O=C(CCCCC(=O)Nc1ccc(-c2c(-c3ccc(OCCN4CCCC4)cc3)c3ccccc3oc2=O)cc1)Nc1ccc(-c2c(-c3ccc(OCCN4CCCC4)cc3)c3ccccc3oc2=O)cc1 | 22.3 | 28 | 37.6 | 36.4 |  |  |  |  |  |  |  |  |  |  | 
9 | O=C(CC(=O)Nc1ccc(-c2c(-c3ccc(OCCN4CCCCC4)cc3)c3ccccc3oc2=O)cc1)Nc1ccc(-c2c(-c3ccc(OCCN4CCCCC4)cc3)c3ccccc3oc2=O)cc1 | 8.44 | 0.98 | 8.57 | 7.82 | 4.5 ×10⁵ /M | 2 | 47 | Active | 6.9 ×10⁵ /M | 6 | 36.2 | 0.3 | -8.4 | 0.6 | 20.1
10 | O=C(CCCCCCCCC(=O)Nc1ccc(-c2c(-c3ccc(OCCN4CCCC4)cc3)c3ccccc3oc2=O)cc1)Nc1ccc(-c2c(-c3ccc(OCCN4CCCC4)cc3)c3ccccc3oc2=O)cc1 | 16.9 | 18.9 | 35.9 | 42.5 |  |  |  |  |  |  |  |  |  |  | 
